Only some compounds are listed: those with a hit (about 3.7% of all), similar ones and a draw of the others.
GPR7 antag: human neuropeptides B/W receptor 1 antagonism; inhibition, % at 4.4 µM; AID 1861; P48145; GPR7-expressing cells, fluorescence antagonist assay; 290,000 tested, 1.1% active; in the data active = inhibition above about 16%, passing the limit was not always enough;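 also: cells stimulated with the agonist NPW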
Target sequence (P48145 whole entry, looked up): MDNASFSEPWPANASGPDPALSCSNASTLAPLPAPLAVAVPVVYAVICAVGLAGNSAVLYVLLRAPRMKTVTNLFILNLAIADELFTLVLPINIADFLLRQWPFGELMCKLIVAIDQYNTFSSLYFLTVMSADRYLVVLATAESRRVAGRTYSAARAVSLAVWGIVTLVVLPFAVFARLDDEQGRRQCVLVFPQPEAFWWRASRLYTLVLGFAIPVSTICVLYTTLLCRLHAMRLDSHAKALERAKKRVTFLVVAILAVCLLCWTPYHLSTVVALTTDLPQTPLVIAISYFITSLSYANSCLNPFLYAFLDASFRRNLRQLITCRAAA
OX1R antag-1: antagonists of human orexin 1 receptor (OX1R); O43613; OX1R-expressing cells, FRET antagonist read-out; inhibition, % at 6.6 µM; 330,000 tested, 1.8% active; in the data active = inhibition mostly above about 38%, no sharp cut-off; inactive = mostly below about 40%
EP2 modulator: EP2 receptor (human) modulation; EP2-expressing cells, cAMP HTRF FRET, PGE2 co-stimulation; induction, % at 25 µM; 260,000 tested, 0.83% active; AID 940;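 active = compounds whose cAMP rise, as percent of the full-agonist control response, exceeds 60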;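 also: rat C6 glioma line stably carrying human EP2 under a CMV promoter; the protocol text gives 20 µM as final concentration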
Target sequence (P43116 whole entry, looked up): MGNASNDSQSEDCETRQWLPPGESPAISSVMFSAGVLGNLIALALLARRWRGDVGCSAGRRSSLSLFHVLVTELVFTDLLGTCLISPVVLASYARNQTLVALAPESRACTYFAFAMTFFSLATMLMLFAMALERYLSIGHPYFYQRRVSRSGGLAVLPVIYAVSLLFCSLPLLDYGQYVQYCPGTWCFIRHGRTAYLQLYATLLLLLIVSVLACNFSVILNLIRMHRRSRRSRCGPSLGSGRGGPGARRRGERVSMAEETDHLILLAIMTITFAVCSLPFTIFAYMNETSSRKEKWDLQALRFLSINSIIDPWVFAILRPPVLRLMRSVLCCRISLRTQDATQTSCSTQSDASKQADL
CHO parental Ca: counter-screen: ATP calcium response change in parental CHO cells; parental CHO-K1, ATP-induced calcium, Fluo-8 fluorescence; inhibition, % at 5.6 µM; 330,000 tested, 0.63% active;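 active = inhibition above that plate's mean sample inhibition plus 3 SD, cut at about 26% in these data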
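Material: parental CHO cells / Compound: single nominal dose of 5.6 µM per compound / Signal: Fluo-8 fluorescence / Replicates: singlicate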
OX1R antag-2: antagonists of human orexin 1 receptor; CHO/OX1R cells, Fluo-8 calcium fluorescence, orexin A; inhibition, % at 5 µM; 330,000 tested, 0.43% active; AID 434989;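 active = inhibition above its plate's threshold, mean inhibition of all tested compounds on the plate plus 3 SD, cut at about 37% in these data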
EP2 antag: inhibitors of human EP2 prostaglandin E2 receptor | inhibition, % at 25 µM | C6 glioma cells expressing human EP2, cAMP TR-FRET; cells stimulated with saturating PGE2 | 260,000 tested, 0.52% active;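 active = percent inhibition above 40 after rounding to a whole number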;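 also: rat C6 glioma host cells with rolipram phosphodiesterase inhibitor present; the protocol text gives 20 µM as final concentration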
GPR7 antag cf: human GPR7 antagonism, confirmation assay | shares compounds with GPR7 antag | GPR7-expressing cells, calcium fluorescence antagonist mode | inhibition, % at 4.4 µM | 2,400 tested, 52% active | AID 1952; in the data active = inhibition above about 24%;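 also: stimulated with the GPR7 agonist NPW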
MCHR1 antagonist: antagonizes human MCHR1, a GPR7 antagonist counter-screen; MCHR1-expressing cells, fluorescence antagonist assay; 2,400 tested, 62% active; shares compounds with GPR7 antag; AID 2148; inhibition, % at 4.4 µM; in the data active = inhibition above about 22%
Each line names hits and unclear results; the compound was inactive in the other large screens (follow-up assays come after a bar, where shown).

C=CCNC(=O)c1ccc([N+](=O)[O-])c(Cl)c1	none
CC(/C=N/NC(=O)NC1CCCCC1)=C\c1ccccc1	none
O=C(Nc1ccc(Cl)cc1)Nc1nc(-c2ccccc2O)cs1	GPR7 antag 31, CHO parental Ca 74, OX1R antag-2 41 | GPR7 antag cf 67 | MCHR1 antagonist 62
CN(C)CCCN(C(=O)CCc1ccccc1)c1nc2ccc(Cl)cc2s1	GPR7 antag 23 | GPR7 antag cf 73 | MCHR1 antagonist 85
Cc1nc(NCc2ccccn2)c2c3c(sc2n1)CCCC3	GPR7 antag 31.8 | GPR7 antag cf 25.1 | MCHR1 antagonist 21.5
Cc1ccc(N/N=C/c2c(C)c(C#N)c(=O)n(C)c2O)cc1C	none (no result: OX1R antag-1, CHO parental Ca, OX1R antag-2)
O=[N+]([O-])c1ccc(-n2cc(-c3ccccc3)nn2)cc1	none (no result: EP2 modulator, EP2 antag)
COc1ccccc1OCC(=O)Nc1c2c(nn1-c1ccccc1)CS(=O)(=O)C2	GPR7 antag 23.3 (no result: EP2 modulator, EP2 antag) | GPR7 antag cf inactive | MCHR1 antagonist inactive
COc1ccccc1-c1nnc2n1N=C(c1ccc(O)c(O)c1)CS2	none
COc1ccc(Cl)cc1NC(=O)Nc1ccccc1C(N)=O	GPR7 antag 30 | GPR7 antag cf inactive | MCHR1 antagonist inactive
CC(C)Cn1c(N)c(C=O)c(=O)n(C)c1=O	none
COc1ccc(C(=O)NCC(=O)OCC(=O)N2CC(C)CC(C)C2)cc1 (stereo unspecified)	none
CC(C)C(OC(=O)c1cccs1)C(=O)NCc1cccs1 (stereo unspecified)	GPR7 antag 37 | GPR7 antag cf inactive | MCHR1 antagonist inactive
COc1ccc(-c2cnc(SCC(=O)Nc3ccc4c(c3)OCO4)n2Cc2ccco2)cc1	GPR7 antag 22 (no result: OX1R antag-1, CHO parental Ca, OX1R antag-2, EP2 antag) | GPR7 antag cf 42 | MCHR1 antagonist 68
CCc1ccc(C2C(C#N)=C(N)Oc3n[nH]c(-c4cc(OC)ccc4OC)c32)cc1 (stereo unspecified)	none (no result: GPR7 antag, OX1R antag-1, CHO parental Ca, OX1R antag-2)
COc1cc(/C=C2/NC(=O)N(Cc3ccccc3F)C2=O)ccc1Oc1ccc([N+](=O)[O-])cn1	none
OC(COc1ccc(F)cc1Cl)CN1CCC(Cc2ccccc2)CC1 (stereo unspecified)	GPR7 antag 42 (no result: EP2 modulator, EP2 antag) | GPR7 antag cf inactive | MCHR1 antagonist 43
CC(C)OCCCNS(=O)(=O)c1ccc2c(c1)NC(=O)C(C)O2 (stereo unspecified)	none (no result: GPR7 antag, OX1R antag-1, CHO parental Ca, OX1R antag-2)
O=C(NCc1ccco1)c1sc2cc(Cl)ccc2c1Cl	GPR7 antag 35.7 | GPR7 antag cf inactive | MCHR1 antagonist 31.5
Nc1ccccc1C#CC(=O)c1ccccc1	GPR7 antag 37 (no result: EP2 modulator, EP2 antag) | GPR7 antag cf 71 | MCHR1 antagonist 36
Cc1c(C(=O)Nc2ccccc2[N+](=O)[O-])csc1-c1ccccc1	none
Cc1ccc(C(OCC(O)CNCc2ccc(F)cc2)c2ccccc2)cc1 (stereo unspecified)	GPR7 antag 41 (no result: EP2 modulator, EP2 antag) | GPR7 antag cf 30 | MCHR1 antagonist 65
CC(C)C(c1nnnn1CCc1ccccc1)N1CCN(Cc2ccc3c(c2)OCO3)CC1 (stereo unspecified)	none (no result: GPR7 antag, OX1R antag-1, CHO parental Ca, OX1R antag-2)
COc1ccc(C2N(C(=O)CN3CCCC3)CCCN2S(=O)(=O)c2ccccc2)cc1 (stereo unspecified)	none (no result: EP2 modulator, EP2 antag)
CCCCn1cnc2c(=S)nc(N)[nH]c21	none
O=C(NCC1CCCO1)C1CCCN(S(=O)(=O)c2cccc(C(F)(F)F)c2)C1 (stereo unspecified)	GPR7 antag 24 (no result: EP2 modulator, EP2 antag) | GPR7 antag cf inactive | MCHR1 antagonist inactive
COc1cccc(O)c1O	none (no result: GPR7 antag, OX1R antag-1, CHO parental Ca, OX1R antag-2)
Cc1cc(NC(=O)CCC(=O)N(c2cccc(F)c2)C(C(=O)NC2CCCC2)c2ccccc2)no1 (stereo unspecified)	none (no result: EP2 modulator, EP2 antag)
O=c1c(Cl)c(Cl)cnn1Cc1nnc(-c2ccccc2Br)o1	GPR7 antag 88 (no result: OX1R antag-1, CHO parental Ca, OX1R antag-2) | GPR7 antag cf 89 | MCHR1 antagonist 105
CCC(=O)N(CCC1(C(C)C)CCOC(C)(C)C1)Cc1ccco1 (stereo unspecified)	none
CSc1cc(-c2ccccc2)n(Cc2ccc(Cl)cc2Cl)c(=O)c1C#N	none
CCOC(=O)N1CCN(S(=O)(=O)c2ccc(C(=O)N(CCCN(C)C)c3nc4ccc(CC)cc4s3)cc2)CC1	GPR7 antag 28 (no result: EP2 modulator, EP2 antag) | GPR7 antag cf 39 | MCHR1 antagonist inactive
CCC(=O)N1CCN(c2ccccc2NC(=O)COc2ccc(C(C)C)cc2)CC1	GPR7 antag 27 (no result: EP2 modulator, EP2 antag) | GPR7 antag cf inactive | MCHR1 antagonist inactive
CCOC(=O)Nc1cc(=O)c2ccccc2o1	GPR7 antag 21 | GPR7 antag cf inactive | MCHR1 antagonist inactive
CCOC(=O)C1=C(C)NC(=O)NC1c1cc2c(cc1Br)OCO2 (stereo unspecified)	none
CCCCN(C)CC(O)Cn1cc(/C=C/C(=O)c2ccc(OCC)cc2)c2ccccc21 (stereo unspecified)	GPR7 antag 32 (no result: EP2 modulator, EP2 antag) | GPR7 antag cf 36 | MCHR1 antagonist 55
CCOC(=O)c1nn(-c2ccc([N+](=O)[O-])cc2)cc1O	none
S=C(NCCN1CCCCC1)Nc1ccc(Br)cc1	GPR7 antag 38 | GPR7 antag cf inactive | MCHR1 antagonist inactive
COCCCNCCCOc1ccc(Cl)cc1C(C)(C)C	GPR7 antag 22 | GPR7 antag cf 26 | MCHR1 antagonist 33
COCCNC(=S)Nc1ccc(S(=O)(=O)Nc2ncccn2)cc1	GPR7 antag 25 | GPR7 antag cf inactive | MCHR1 antagonist inactive
CCOC(=O)/C(C)=C1\NC(C)(C)Cc2ccccc21	GPR7 antag 24 (no result: OX1R antag-1, CHO parental Ca, OX1R antag-2) | GPR7 antag cf inactive | MCHR1 antagonist inactive
COc1ccc(OC)c(NC(=O)CCCNC(=O)c2ccc(Cl)cc2)c1	none (no result: EP2 modulator, EP2 antag)
O=C(Nc1ccccc1)Nc1ccc2snnc2c1	GPR7 antag 25, OX1R antag-1 86 | GPR7 antag cf 27 | MCHR1 antagonist 60
c1ccc2c3c([nH]c2c1)C1(CCCCC1)NCC3	GPR7 antag 11 | GPR7 antag cf inactive | MCHR1 antagonist inactive
c1ccc(CCn2nnnc2C(c2cccs2)N2CCN(Cc3ccc4c(c3)OCO4)CC2)cc1 (stereo unspecified)	GPR7 antag 22 | GPR7 antag cf inactive | MCHR1 antagonist 34
Cc1cc(-c2cn[nH]c2C2CCCN(C(=O)C3(c4ccccc4)CC3)C2)on1 (stereo unspecified)	none (no result: GPR7 antag, OX1R antag-1, CHO parental Ca, OX1R antag-2, EP2 antag)
CCOC(=O)Cn1cc(/C=N/NC(=O)c2cc3ccccc3o2)c2ccccc21	GPR7 antag 26 | GPR7 antag cf inactive | MCHR1 antagonist 28
CCc1ccc(-n2c(SCC(=O)Nc3ccccc3OC)nnc2-c2ccncc2)cc1	none (no result: GPR7 antag, OX1R antag-1, CHO parental Ca, OX1R antag-2)

Source: PubChem BioAssay (several laboratories)
